Assay results taken from ChEMBL document CHEMBL4425133, “Discovery and Pharmacokinetic and Pharmacological Properties of the Potent and Selective MET Kinase Inhibitor 1-{6-[6-(4-Fluorophenyl)-[1,2,4]triazolo[4,3-b]pyridazin-3-ylsulfanyl]benzothiazol-2-yl}-3-(2-morpholin-4-ylethyl)urea (SAR125844)” (J Med Chem, 2016).
≈ marks a conversion by molar mass, not a printed value. Where “and” joins values, the source holds several entries; their conditions need not be identical. Equal values may be shown once. Values belong to the molecule of their own block, whether it stands above or below them.

Key:
[1] = target: Hepatocyte growth factor receptor (Homo sapiens, UniProt P08581, L1195V); assay: Inhibition of phosphorylated MET L1195V mutant (unknown origin) pre-incubated for 30 mins before biotinylated poly(glutamate-alanine-tyrosine) peptide addition and measured after 5 mins by HTRF assay
Sequence of Hepatocyte growth factor receptor (Homo sapiens, UniProt P08581, L1195V) (P08581 25-1390 L1195V limits assumed): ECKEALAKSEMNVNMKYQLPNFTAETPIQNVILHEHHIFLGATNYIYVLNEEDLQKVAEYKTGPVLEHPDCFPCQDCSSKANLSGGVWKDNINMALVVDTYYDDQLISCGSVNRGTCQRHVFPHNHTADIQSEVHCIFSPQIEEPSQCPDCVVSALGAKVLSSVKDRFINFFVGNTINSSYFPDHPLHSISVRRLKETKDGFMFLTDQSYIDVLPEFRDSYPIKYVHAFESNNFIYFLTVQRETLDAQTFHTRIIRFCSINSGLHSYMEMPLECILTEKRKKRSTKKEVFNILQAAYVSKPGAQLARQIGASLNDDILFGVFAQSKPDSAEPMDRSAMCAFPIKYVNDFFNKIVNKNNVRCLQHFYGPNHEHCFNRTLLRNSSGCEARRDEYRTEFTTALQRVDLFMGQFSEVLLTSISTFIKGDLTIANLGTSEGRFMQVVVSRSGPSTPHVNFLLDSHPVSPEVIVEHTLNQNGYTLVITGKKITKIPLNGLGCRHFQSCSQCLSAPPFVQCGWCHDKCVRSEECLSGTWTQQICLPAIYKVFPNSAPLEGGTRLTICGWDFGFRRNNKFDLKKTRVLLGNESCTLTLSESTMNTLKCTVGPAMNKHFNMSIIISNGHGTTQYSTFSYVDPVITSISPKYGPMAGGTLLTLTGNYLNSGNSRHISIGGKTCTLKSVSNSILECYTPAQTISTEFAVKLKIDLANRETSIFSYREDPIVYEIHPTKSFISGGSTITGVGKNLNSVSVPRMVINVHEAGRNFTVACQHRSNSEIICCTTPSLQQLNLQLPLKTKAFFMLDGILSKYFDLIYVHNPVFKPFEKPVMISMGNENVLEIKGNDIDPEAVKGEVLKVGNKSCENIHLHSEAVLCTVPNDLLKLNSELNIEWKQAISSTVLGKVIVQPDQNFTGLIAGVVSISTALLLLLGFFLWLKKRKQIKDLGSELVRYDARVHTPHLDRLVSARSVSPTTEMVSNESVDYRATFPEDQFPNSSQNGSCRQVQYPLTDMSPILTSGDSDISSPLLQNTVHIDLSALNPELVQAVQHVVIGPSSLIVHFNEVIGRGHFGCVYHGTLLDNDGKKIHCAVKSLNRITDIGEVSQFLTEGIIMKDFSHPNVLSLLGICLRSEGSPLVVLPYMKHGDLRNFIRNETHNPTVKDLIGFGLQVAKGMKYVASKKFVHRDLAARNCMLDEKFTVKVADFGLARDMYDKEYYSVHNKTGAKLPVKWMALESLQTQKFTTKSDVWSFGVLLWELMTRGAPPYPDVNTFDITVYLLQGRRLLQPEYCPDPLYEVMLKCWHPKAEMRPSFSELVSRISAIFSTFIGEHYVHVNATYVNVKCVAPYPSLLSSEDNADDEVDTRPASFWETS

[2] = Clearance in dog at 3 mg/kg, iv; assay type: ADME, organism-based, Canis lupus familiaris; conditions: in vivo
[3] = Apparent permeability from apical to basolateral side in human Caco2/TC7 cells at 20 uM by liquid chromatography-tandem mass spectrometry; conditions: Caco-2
[4] = Blood clearance in advanced solid tumor patient at 50 to 740 mg/m2 during phase-1 trial; assay type: ADME, tissue-based; conditions: human, whole blood
[5] = target: T1, Hepatocyte growth factor receptor (Homo sapiens, UniProt P08581); assay: Inhibition of wild type phosphorylated MET (unknown origin) pre-incubated for 30 mins before biotinylated poly(glutamate-alanine-tyrosine) peptide addition and measured after 5 mins by HTRF assay
T1 sequence (P08581 whole entry): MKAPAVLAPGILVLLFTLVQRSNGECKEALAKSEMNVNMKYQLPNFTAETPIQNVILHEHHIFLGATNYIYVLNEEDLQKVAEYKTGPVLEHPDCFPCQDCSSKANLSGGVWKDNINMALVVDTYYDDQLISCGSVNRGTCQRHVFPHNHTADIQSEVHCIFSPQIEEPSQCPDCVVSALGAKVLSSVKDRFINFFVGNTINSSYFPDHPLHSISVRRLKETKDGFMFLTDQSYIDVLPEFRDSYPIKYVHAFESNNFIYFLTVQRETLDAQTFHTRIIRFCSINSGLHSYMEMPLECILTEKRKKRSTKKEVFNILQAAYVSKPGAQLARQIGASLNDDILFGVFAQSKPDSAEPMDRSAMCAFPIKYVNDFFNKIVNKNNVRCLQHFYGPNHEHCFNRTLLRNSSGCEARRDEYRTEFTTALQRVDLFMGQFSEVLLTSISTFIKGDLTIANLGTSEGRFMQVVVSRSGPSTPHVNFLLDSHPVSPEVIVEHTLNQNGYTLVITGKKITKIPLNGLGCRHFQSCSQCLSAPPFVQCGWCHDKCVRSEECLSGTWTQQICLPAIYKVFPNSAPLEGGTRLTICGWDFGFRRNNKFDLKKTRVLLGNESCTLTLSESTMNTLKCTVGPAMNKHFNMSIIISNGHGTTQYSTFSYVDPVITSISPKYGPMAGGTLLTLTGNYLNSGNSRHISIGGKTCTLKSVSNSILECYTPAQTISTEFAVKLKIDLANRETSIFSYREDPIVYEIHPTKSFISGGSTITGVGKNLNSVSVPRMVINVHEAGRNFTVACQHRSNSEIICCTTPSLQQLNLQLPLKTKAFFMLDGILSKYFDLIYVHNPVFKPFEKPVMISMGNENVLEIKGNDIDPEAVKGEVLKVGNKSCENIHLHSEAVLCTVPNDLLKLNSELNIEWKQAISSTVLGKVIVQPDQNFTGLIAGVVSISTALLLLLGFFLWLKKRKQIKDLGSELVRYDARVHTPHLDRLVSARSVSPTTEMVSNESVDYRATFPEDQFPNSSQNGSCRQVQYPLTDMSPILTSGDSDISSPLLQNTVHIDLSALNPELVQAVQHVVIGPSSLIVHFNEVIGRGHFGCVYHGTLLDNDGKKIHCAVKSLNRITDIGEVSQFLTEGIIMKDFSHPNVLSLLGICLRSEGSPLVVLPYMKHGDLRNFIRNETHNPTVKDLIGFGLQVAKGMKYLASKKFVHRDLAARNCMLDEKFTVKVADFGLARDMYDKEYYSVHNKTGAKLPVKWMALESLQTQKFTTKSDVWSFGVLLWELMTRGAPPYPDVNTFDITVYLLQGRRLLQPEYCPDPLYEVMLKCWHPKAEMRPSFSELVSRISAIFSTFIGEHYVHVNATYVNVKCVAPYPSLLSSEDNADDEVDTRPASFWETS

[6] = Clearance in dog at 3 mg/kg, iv relative to hepatic blood flow; assay type: ADME, organism-based, Canis lupus familiaris; conditions: in vivo
Cytochrome P450 3A4 [7] = target: T2, Cytochrome P450 3A4 (Homo sapiens, UniProt P08684); assay: Inhibition of human recombinant CYP3A4 co-expressed with human P450 reductase and human b5 reductase assessed as reduction in 7-Hydroxyquinoline production using 7-benzyloxyquinoline as substrate and NADPH incubated for 15 mins by fluorimetry; assay type: ADME
T2 sequence (P08684 whole entry): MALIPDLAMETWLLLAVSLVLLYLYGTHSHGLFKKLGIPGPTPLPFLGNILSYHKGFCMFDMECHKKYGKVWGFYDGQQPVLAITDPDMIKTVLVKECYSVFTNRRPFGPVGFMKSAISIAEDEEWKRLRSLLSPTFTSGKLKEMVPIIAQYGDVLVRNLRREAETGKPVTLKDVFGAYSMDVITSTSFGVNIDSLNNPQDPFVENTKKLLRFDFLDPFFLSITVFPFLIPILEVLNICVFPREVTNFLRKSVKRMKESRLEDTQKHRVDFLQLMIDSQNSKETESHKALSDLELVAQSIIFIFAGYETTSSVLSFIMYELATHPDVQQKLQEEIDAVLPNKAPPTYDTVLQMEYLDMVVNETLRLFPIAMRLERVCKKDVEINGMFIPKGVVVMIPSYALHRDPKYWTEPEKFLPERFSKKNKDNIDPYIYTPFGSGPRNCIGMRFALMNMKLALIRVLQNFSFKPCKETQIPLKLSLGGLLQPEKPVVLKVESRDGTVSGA

in vivo = conditions: SCID, mouse, tumor/plasma, iv, 20 mg/kg
[8] = Toxicity in advanced solid tumor patient at 50 to 740 mg/m2 during phase-1 trial; conditions: human, in vivo
[9] = AUC in SCID mouse bearing advanced-stage human Hs746T cells at 20 mg/kg, iv administered as single dose after 1 to 72 hrs by liquid chromatography-tandem mass spectrometry; assay type: ADME, organism-based; conditions: in vivo
[10] = Volume of distribution at steady state in advanced solid tumor patient at 50 to 740 mg/m2 during phase-1 trial; assay type: ADME; conditions: human, in vivo; read-out: Vdss
[11] = target: Hepatocyte growth factor receptor (Homo sapiens, UniProt P08581, Y1230H); assay: Inhibition of phosphorylated MET Y1230H mutant (unknown origin) pre-incubated for 30 mins before biotinylated poly(glutamate-alanine-tyrosine) peptide addition and measured after 5 mins by HTRF assay
Sequence of Hepatocyte growth factor receptor (Homo sapiens, UniProt P08581, Y1230H) (P08581 25-1390 Y1230H limits assumed): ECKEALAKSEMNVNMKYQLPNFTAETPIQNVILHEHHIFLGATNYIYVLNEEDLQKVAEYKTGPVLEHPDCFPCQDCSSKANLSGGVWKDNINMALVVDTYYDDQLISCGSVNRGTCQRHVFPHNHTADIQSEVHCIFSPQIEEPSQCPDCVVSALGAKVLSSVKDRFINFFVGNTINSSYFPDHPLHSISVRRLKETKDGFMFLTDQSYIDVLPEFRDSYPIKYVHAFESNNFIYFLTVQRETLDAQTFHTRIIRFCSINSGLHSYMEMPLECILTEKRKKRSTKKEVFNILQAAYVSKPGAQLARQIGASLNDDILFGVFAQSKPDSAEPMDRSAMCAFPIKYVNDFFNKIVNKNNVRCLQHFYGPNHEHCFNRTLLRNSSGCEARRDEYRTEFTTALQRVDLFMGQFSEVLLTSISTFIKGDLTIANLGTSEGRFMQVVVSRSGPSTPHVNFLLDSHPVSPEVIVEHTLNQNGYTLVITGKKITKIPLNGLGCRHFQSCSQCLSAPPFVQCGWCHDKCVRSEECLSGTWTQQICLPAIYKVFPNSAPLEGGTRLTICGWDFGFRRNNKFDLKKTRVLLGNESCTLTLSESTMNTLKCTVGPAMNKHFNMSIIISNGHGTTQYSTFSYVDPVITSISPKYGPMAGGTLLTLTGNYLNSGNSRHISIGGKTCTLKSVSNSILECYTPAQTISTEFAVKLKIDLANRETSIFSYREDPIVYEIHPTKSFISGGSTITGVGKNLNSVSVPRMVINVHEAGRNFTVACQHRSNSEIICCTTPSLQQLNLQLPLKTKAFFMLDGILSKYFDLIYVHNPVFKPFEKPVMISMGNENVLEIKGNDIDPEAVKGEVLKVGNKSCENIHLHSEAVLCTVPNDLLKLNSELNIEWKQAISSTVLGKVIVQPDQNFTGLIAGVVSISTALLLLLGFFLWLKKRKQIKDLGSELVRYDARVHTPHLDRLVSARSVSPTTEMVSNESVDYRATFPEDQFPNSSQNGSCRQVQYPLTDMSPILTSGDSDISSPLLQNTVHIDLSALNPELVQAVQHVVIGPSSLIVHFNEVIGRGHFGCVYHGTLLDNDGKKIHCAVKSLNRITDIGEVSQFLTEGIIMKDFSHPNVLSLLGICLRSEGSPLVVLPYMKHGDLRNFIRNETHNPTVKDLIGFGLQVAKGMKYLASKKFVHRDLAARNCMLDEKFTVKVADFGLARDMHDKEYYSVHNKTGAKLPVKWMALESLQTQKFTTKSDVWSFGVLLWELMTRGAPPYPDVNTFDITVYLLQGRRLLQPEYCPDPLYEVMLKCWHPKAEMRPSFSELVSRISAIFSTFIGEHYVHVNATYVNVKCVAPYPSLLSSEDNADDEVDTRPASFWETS

[12] = Drug uptake in tumor of SCID mouse bearing advanced-stage human Hs746T cells at 20 mg/kg, iv administered as single dose after 1 to 72 hrs by liquid chromatography-tandem mass spectrometry; assay type: ADME, organism-based, Neoplasm; conditions: in vivo
[13] = Oral bioavailability in mouse; assay type: ADME, organism-based; conditions: in vivo
[14] = Volume of distribution at steady state in rat at 5 mg/kg, iv; assay type: ADME, organism-based; conditions: in vivo, read-out: Vdss
[15] = Clearance in SCID mouse bearing advanced-stage human Hs746T cells at 20 mg/kg, iv administered as single dose after 1 to 72 hrs by liquid chromatography-tandem mass spectrometry; assay type: ADME, organism-based; conditions: in vivo
[16] = Volume of distribution at steady state in SCID mouse bearing advanced-stage human Hs746T cells at 20 mg/kg, iv administered as single dose after 1 to 72 hrs by liquid chromatography-tandem mass spectrometry; assay type: ADME, organism-based; conditions: in vivo, read-out: Vdss
[17] = Unbound drug uptake in tumor of SCID mouse bearing advanced-stage human Hs746T cells at 20 mg/kg, iv administered as single dose after 24 hrs by liquid chromatography-tandem mass spectrometry; assay type: ADME, organism-based, Neoplasm; conditions: in vivo
[18] = target: T1, Hepatocyte growth factor receptor; assay: Inhibition of phosphorylated MET in human MKN45 cells assessed as reduction in pMET Y1230/1234/1235 level incubated for 1 hr by ELISA; assay type: cell-based
Outline: (§1)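 MKN-45 is a MET-amplified human gastric tumour cell line.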

[19] = Protein binding in plasma of SCID mouse bearing advanced-stage human Hs746T cells at 20 mg/kg, iv administered as single dose after 24 hrs by liquid chromatography-tandem mass spectrometry; assay type: ADME, organism-based; conditions: read-out: PPB (converted)
[20] = Terminal half life in mouse at 1 mg/kg, iv […]; assay type: ADME, organism-based; conditions: in vivo, read-out: beta t1/2 (converted)
[21] = Clearance in mouse at 1 mg/kg, iv; assay type: ADME, organism-based; conditions: in vivo
[22] = Terminal half life in rat at 5 mg/kg, iv […]; assay type: ADME, organism-based; conditions: in vivo, read-out: beta t1/2 (converted)
[23] = Clearance in rat at 5 mg/kg, iv; assay type: ADME, organism-based; conditions: in vivo
[24] = Lipophilicity, log D of the compound by HPLC method; assay type: physicochemical
[25] = Blood clearance in advanced solid tumor patient at 50 to 740 mg/m2 relative to hepatic blood flow during phase-1 trial; assay type: ADME, tissue-based; conditions: human
MKN-45 = assay: Antiproliferative activity against human MKN45 cells assessed as reduction in [14C]-thymidine incorporation incubated for 96 hrs by beta counting method; assay type: functional, cell-based; conditions: MKN-45, 96 h; outline: as §1
Mus musculus [26] = assay: Inhibition of MET Y1349 phosphorylation in SCID mouse bearing advanced-stage human Hs746T cells at 20 mg/kg, iv administered as single dose after 48 hrs by using MSD assay; assay type: functional
[27] = Clearance in rat at 5 mg/kg, iv relative to hepatic blood flow; assay type: ADME, organism-based; conditions: in vivo
[28] = target: Hepatocyte growth factor receptor (Homo sapiens, UniProt P08581, M1250T); assay: Inhibition of phosphorylated MET M1250T mutant (unknown origin) pre-incubated for 30 mins before biotinylated poly(glutamate-alanine-tyrosine) peptide addition and measured after 5 mins by HTRF assay
[29] = Drug metabolism in human hepatic microsomes at 5 uM incubated for 20 mins in presence of NADPH by liquid chromatography-tandem mass spectrometry; assay type: ADME, Microsome; conditions: liver microsomes, read-out: Drug metabolism
[30] = target: T1, Hepatocyte growth factor receptor; assay: Binding affinity to MET (unknown origin) by isothermal titration calorimetry
[31] = Clearance in mouse at 1 mg/kg, iv relative to hepatic blood flow; assay type: ADME, organism-based; conditions: in vivo
[32] = Equilibrium solubility in phosphate buffer in absence of 10% Labrasol at pH 7.4; assay type: physicochemical
Mus musculus [33] = assay: Inhibition of MET Y1349 phosphorylation in SCID mouse bearing advanced-stage human Hs746T cells at 20 mg/kg, iv administered as single dose after 4 to 48 hrs by using MSD assay; assay type: functional, organism-based; conditions: TDE = time-dependent effect
[34] = Drug level in advanced solid tumor patient at 50 to 740 mg/m2 during phase-1 trial; assay type: ADME; conditions: human, in vivo
[35] = Terminal half life in dog at 3 mg/kg, iv; assay type: ADME, organism-based, Canis lupus familiaris; conditions: in vivo, read-out: beta t1/2 (converted)
[36] = Volume of distribution at steady state in mouse at 1 mg/kg, iv; assay type: ADME, organism-based; conditions: in vivo, read-out: Vdss
Mus musculus [37] = assay: Inhibition of MET Y1349 phosphorylation in SCID mouse bearing advanced-stage human Hs746T cells at 20 mg/kg, iv administered as single dose after 4 hrs by using MSD assay; assay type: functional
[38] = Volume of distribution at steady state in dog at 3 mg/kg, iv; assay type: ADME, organism-based, Canis lupus familiaris; conditions: in vivo, read-out: Vdss
[39] = Drug uptake in tumor of SCID mouse bearing advanced-stage human Hs746T cells at 20 mg/kg, iv administered as single dose after 24 hrs by liquid chromatography-tandem mass spectrometry; assay type: ADME, organism-based, Neoplasm; conditions: read-out: Drug uptake
[40] = Equilibrium solubility in phosphate buffer in presence of 10% Labrasol at pH 7.4; assay type: physicochemical; conditions: phosphate buffer with 10% Labrasol
[41] = Terminal half life in advanced solid tumor patient at 50 to 740 mg/m2 during phase-1 trial; assay type: ADME; conditions: human, in vivo; read-out: beta t1/2 (converted)
Mus musculus [42] = assay: Inhibition of MET Y1349 phosphorylation in SCID mouse bearing advanced-stage human Hs746T cells at 20 mg/kg, iv administered as single dose after 24 hrs by using MSD assay; assay type: functional
[43] = Drug distribution in rat at 25 mg/kg administered as [14C[-labeled compound through infusion after 1 to 2 hrs; assay type: ADME, organism-based; conditions: in vivo, iv
[44] = Drug distribution in rat tumor at 25 mg/kg administered as [14C[-labeled compound through infusion after 1 to 2 hrs; assay type: ADME, organism-based, Neoplasm; conditions: in vivo, iv
Tubulin = assay: Binding affinity to tubulin (unknown origin); assay type: protein-complex assay, Homo sapiens
[45] = Genotoxicity in Salmonella typhimurium by Ames test; assay type: toxicity; conditions: salmonella enterica subsp. enterica serovar typhimurium
Cytochrome P450 3A4 [46] = target: T2, Cytochrome P450 3A4; assay: Mechanism based time dependent inhibition of human recombinant CYP3A4 co-expressed with human P450 reductase and human b5 reductase assessed as reduction in 7-Hydroxyquinoline production using 7-benzyloxyquinoline as substrate and NADPH measured every 3 mins for 15 mins by fluorimetry; assay type: ADME; conditions: recombinant enzyme, 0.25 h
[47] = target: Cyclin-dependent kinase 9 (Homo sapiens, UniProt P50750); assay: Inhibition of CDK9 (unknown origin)
Sequence of Cyclin-dependent kinase 9 (P50750 whole entry): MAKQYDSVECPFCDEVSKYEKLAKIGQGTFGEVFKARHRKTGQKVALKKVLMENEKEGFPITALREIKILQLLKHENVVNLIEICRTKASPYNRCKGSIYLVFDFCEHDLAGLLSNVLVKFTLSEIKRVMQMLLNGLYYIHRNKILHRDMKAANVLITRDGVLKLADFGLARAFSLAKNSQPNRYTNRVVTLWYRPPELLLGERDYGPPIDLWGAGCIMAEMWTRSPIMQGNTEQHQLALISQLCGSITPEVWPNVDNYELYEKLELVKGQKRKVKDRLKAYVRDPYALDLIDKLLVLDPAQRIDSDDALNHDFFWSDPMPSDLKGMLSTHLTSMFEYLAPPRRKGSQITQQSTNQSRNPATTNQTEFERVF

SMILES: O=C(NCCN1CCOCC1)Nc1nc2ccc(Sc3nnc4ccc(-c5ccc(F)cc5)nn34)cc2s1 [SAR-125844]
IC50 [1]: 64 nM
clearance [2]: 8.33 mL/min/kg
Papp A→B at 20 µM [3]: 0.9 ×10⁻⁶ cm/s
clearance [4]: 565 mL/min and 8.33 mL/min/kg
IC50 [5]: 4 nM
CL [6]: 20%
IC50 (Cytochrome P450 3A4 [7]): > 200 µM
Kp (in vivo): 8.1
MTD [8]: 570 mg/m2
AUC [9]: 6190 ng·h/mL
Vd [10]: 505 L and 7.2 L/kg
IC50 [11]: 204 nM
Drug uptake [12]: Active
bioavailability [13]: 2%
Vd [14]: 2.9 L/kg
clearance [15]: 51.7 mL/min/kg
Vd [16]: 4.2 L/kg
Drug uptake(free) [17]: 2 nM
IC50 [18]: 5 nM
fraction unbound at 24 h [19]: 0.0033
half-life [20]: 288 min
clearance [21]: 46.7 mL/min/kg
half-life [22]: 216 min
clearance [23]: 25 mL/min/kg
logD [24]: 4.2
CL [25]: 37%
IC50 (MKN-45): 7 nM
inhibition in vivo at 20 mg/kg (Mus musculus [26]): 61%
CL [27]: 36%
IC50 [28]: 6 nM
metabolised at 20 min, 5 µM [29]: 23%
Kd [30]: 0.9 nM
CL [31]: 54%
solubility thermodynamic [32]: < 1 µM
inhibition (Mus musculus [33]): Tde
Drug uptake [34]: Dose-dependent effect
half-life [35]: 228 min
Vd [36]: 3.2 L/kg
inhibition in vivo at 20 mg/kg (Mus musculus [37]): 96%
Vd [38]: 1.3 L/kg
concentration at 24 h [39]: 300 ng/mL
solubility thermodynamic [40]: 500 µM
half-life [41]: 954 min
inhibition in vivo at 20 mg/kg (Mus musculus [42]): 80%
Drug uptake [43]: Active
Drug uptake [44]: Active

SMILES: COC(=O)Nc1nc2ccc(Sc3nnc4ccc(-c5ccc(F)cc5)nn34)cc2s1
IC50 [1]: > 10000 nM
IC50 [5]: 16 nM
IC50 [11]: > 10000 nM
IC50 (Tubulin): > 25000 nM
IC50 [18]: 22 nM
logD [24]: > 4.6
IC50 (MKN-45): 91 nM
solubility thermodynamic [32]: < 1 µM
solubility thermodynamic [40]: 15 µM
Activity [45]: Non-Toxic

SMILES: COC(=O)Nc1nc2cc(OS(=O)(=O)c3c(Cl)cccc3Cl)ccc2[nH]1
IC50 [5]: 23 nM
IC50 (Tubulin): 2700 nM
IC50 [47]: 1200 nM

SMILES: CCN(CC)CCNC(=O)Nc1nc2ccc(Sc3nnc4ccc(-c5ccc(F)cc5)nn34)cc2s1
IC50 [1]: 148 nM
IC50 [5]: 3 nM
IC50 [11]: 864 nM
IC50 [18]: 10 nM
logD [24]: 4.15
IC50 (MKN-45): 33 nM
IC50 [28]: 71 nM
solubility thermodynamic [32]: < 1 µM
solubility thermodynamic [40]: 1000 µM

Continued, values first:

Papp A→B at 20 µM [3]: 0.4 ×10⁻⁶ cm/s
IC50 [5]: 10 nM
IC50 (Cytochrome P450 3A4 [7]): 1.8 µM
INH (Cytochrome P450 3A4 [46]): -8.2 %/min
IC50 [11]: 140 nM
metabolised at 20 min, 5 µM [29]: 24%
Kd [30]: 8.7 nM
solubility thermodynamic [32]: 32 µM (≈ 17.6 µg/mL)
solubility thermodynamic [40]: 1170 µM
SMILES: O=C(NCCN1CCOCC1)Nc1nc2ccc(Sc3nnc4ccc(-c5cccc(F)c5)nn34)cc2s1

Papp A→B at 20 µM [3]: 2.6 ×10⁻⁶ cm/s
IC50 [5]: 6 nM
IC50 (Cytochrome P450 3A4 [7]): 31 µM
INH (Cytochrome P450 3A4 [46]): -5.5 %/min
IC50 [11]: 216 nM
bioavailability [13]: 12%
metabolised at 20 min, 5 µM [29]: 29%
solubility thermodynamic [32]: < 2 µM
SMILES: O=C(NCCN1CCOCC1)Nc1nc2ccc(Sc3nnc4ccc(OC5CCCC5)nn34)cc2s1
